In brackets after ≈: the same amount, converted by molar mass.
Columns and labels:
Staphylococcus aureus [1] = assay: Antibacterial activity against multidrug-resistant Staphylococcus aureus ATCC 43300 infected in BALB/C mouse assessed as mouse survival at 50 mg/kg, ip bid measured on day 4 post infection (reference value: 50%); format: functional
[2] = Selective index, ratio of IC50 for mouse L929 cells to MIC for Staphylococcus aureus ATCC 29213
In short: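 Selectivity index calculated as L929 IC50 (μM) divided by S. aureus MIC (μM).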

Staphylococcus aureus [3] = assay: Antibacterial activity against multidrug-resistant Staphylococcus aureus isolate 231 by broth microdilution assay; format: functional
In short: (§1)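 Broth microdilution MIC per CLSI guidelines against clinical MRSA isolates, for β-lactams and test compound alone and in combination. Compounds were dissolved in DMSO. Growth was read by eye, in duplicate. FIC index = FIC(compound) + FIC(drug); synergy defined as FIC index ≤0.5.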

Staphylococcus aureus [4] = assay: Antibacterial activity against multidrug-resistant Staphylococcus aureus isolate 256 by broth microdilution assay; format: functional; in short: as §1
Staphylococcus aureus [5] = assay: Antibacterial activity against multidrug-resistant Staphylococcus aureus isolate 3267 by broth microdilution assay; format: functional; in short: as §1
Staphylococcus aureus [6] = assay: Antibacterial activity against multidrug-resistant Staphylococcus aureus isolate 85 by broth microdilution assay; format: functional; in short: as §1
Staphylococcus aureus [7] = assay: Antibacterial activity against multidrug-resistant Staphylococcus aureus isolate 1449 by broth microdilution assay; format: functional; in short: as §1
Staphylococcus aureus [8] = assay: Synergistic antibacterial activity against multidrug-resistant Staphylococcus aureus isolate 254 in presence of amoxicillin by broth microdilution assay; format: functional
In short: (§2)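 CLSI broth microdilution on clinical MRSA isolates. MICs were measured for the β-lactam alone, the test agent alone and the two combined. Compounds were dissolved in DMSO, and growth inhibition was scored by eye. FIC index is the sum, over both agents, of MIC in combination divided by MIC alone. An FIC index ≤0.5 was taken as synergy.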

Staphylococcus aureus [9] = assay: Synergistic antibacterial activity against multidrug-resistant Staphylococcus aureus isolate 231 in presence of amoxicillin by broth microdilution assay; format: functional
In short: (§3)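 Clinical MRSA isolate panel; compound and β-lactam tested alone and in combination by CLSI broth microdilution, compounds dissolved in DMSO, growth inhibition scored by eye, run in duplicate. FIC index = FIC(compound) + FIC(drug), each the MIC in combination divided by the MIC alone; an index ≤ 0.5 was called synergy.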

Staphylococcus aureus [10] = assay: Synergistic antibacterial activity against multidrug-resistant Staphylococcus aureus isolate 2901 in presence of amoxicillin by broth microdilution assay; format: functional; in short: as §2
Staphylococcus aureus [11] = assay: Synergistic antibacterial activity against multidrug-resistant Staphylococcus aureus isolate 2895 in presence of amoxicillin by broth microdilution assay; format: functional; in short: as §2
Staphylococcus aureus [12] = assay: Synergistic antibacterial activity against multidrug-resistant Staphylococcus aureus isolate 2973 in presence of amoxicillin by broth microdilution assay; format: functional; in short: as §2
Staphylococcus aureus [13] = assay: Synergistic antibacterial activity against multidrug-resistant Staphylococcus aureus isolate 231 in presence of methicillin by broth microdilution assay; format: functional; in short: as §3
Staphylococcus aureus [14] = assay: Synergistic antibacterial activity against multidrug-resistant Staphylococcus aureus isolate 417 in presence of methicillin by broth microdilution assay; format: functional
Staphylococcus aureus [15] = assay: Synergistic antibacterial activity against multidrug-resistant Staphylococcus aureus isolate 231 in presence of cloxacillin by broth microdilution assay; format: functional; in short: as §3
Staphylococcus aureus [16] = assay: Synergistic antibacterial activity against multidrug-resistant Staphylococcus aureus isolate 757 in presence of cloxacillin by broth microdilution assay; format: functional
Staphylococcus aureus [17] = assay: Synergistic antibacterial activity against multidrug-resistant Staphylococcus aureus isolate 2728 in presence of cloxacillin by broth microdilution assay; format: functional; in short: as §2
Staphylococcus aureus [18] = assay: Synergistic antibacterial activity against multidrug-resistant Staphylococcus aureus isolate 254 in presence of cefuroxime by broth microdilution assay; format: functional; in short: as §2
Staphylococcus aureus [19] = assay: Synergistic antibacterial activity against multidrug-resistant Staphylococcus aureus isolate 417 in presence of cefuroxime by broth microdilution assay; format: functional
Staphylococcus aureus [20] = assay: Synergistic antibacterial activity against multidrug-resistant Staphylococcus aureus isolate 3332 in presence of cefuroxime by broth microdilution assay; format: functional; in short: as §2
Staphylococcus aureus [21] = assay: Synergistic antibacterial activity against multidrug-resistant Staphylococcus aureus isolate 3332 in presence of meropenem by broth microdilution assay; format: functional; in short: as §2
Staphylococcus aureus [22] = assay: Synergistic antibacterial activity against multidrug-resistant Staphylococcus aureus isolate 2919 in presence of meropenem by broth microdilution assay; format: functional; in short: as §2
Staphylococcus aureus [23] = assay: Synergistic antibacterial activity against multidrug-resistant Staphylococcus aureus isolate 2728 in presence of meropenem by broth microdilution assay; format: functional; in short: as §2
Staphylococcus aureus [24] = assay: Synergistic antibacterial activity against multidrug-resistant Staphylococcus aureus isolate 200 in presence of meropenem by broth microdilution assay; format: functional; in short: as §3
Staphylococcus aureus [25] = assay: Synergistic antibacterial activity against multidrug-resistant Staphylococcus aureus isolate 2728 assessed as fractional Inhibitory concentration index in presence of amoxicillin by broth microdilution assay; format: functional
Staphylococcus aureus [26] = assay: Synergistic antibacterial activity against multidrug-resistant Staphylococcus aureus isolate 85 assessed as fractional Inhibitory concentration index in presence of amoxicillin by broth microdilution assay; format: functional
Staphylococcus aureus [27] = assay: Synergistic antibacterial activity against multidrug-resistant Staphylococcus aureus isolate 3332 assessed as fractional Inhibitory concentration index in presence of methicillin by broth microdilution assay; format: functional
Staphylococcus aureus [28] = assay: Synergistic antibacterial activity against multidrug-resistant Staphylococcus aureus isolate 2895 assessed as fractional Inhibitory concentration index in presence of methicillin by broth microdilution assay; format: functional
Staphylococcus aureus [29] = assay: Synergistic antibacterial activity against multidrug-resistant Staphylococcus aureus isolate 1402 assessed as fractional Inhibitory concentration index in presence of methicillin by broth microdilution assay; format: functional
In short: (§4)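 CLSI broth microdilution run on clinical MRSA isolates with each β-lactam alone, the test agent alone, and the two combined; agents dissolved in DMSO. Growth inhibition was read by eye. FIC index = FIC(compound) + FIC(β-lactam), where each FIC is the MIC in combination divided by the MIC alone. An index ≤0.5 was taken as synergy.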

Staphylococcus aureus [30] = assay: Synergistic antibacterial activity against multidrug-resistant Staphylococcus aureus isolate 358 assessed as fractional Inhibitory concentration index in presence of methicillin by broth microdilution assay; format: functional
Staphylococcus aureus [31] = assay: Synergistic antibacterial activity against multidrug-resistant Staphylococcus aureus isolate 2490 assessed as fractional Inhibitory concentration index in presence of cloxacillin by broth microdilution assay; format: functional; in short: as §4
Staphylococcus aureus [32] = assay: Synergistic antibacterial activity against multidrug-resistant Staphylococcus aureus isolate 417 assessed as fractional Inhibitory concentration index in presence of cloxacillin by broth microdilution assay; format: functional
Staphylococcus aureus [33] = assay: Synergistic antibacterial activity against multidrug-resistant Staphylococcus aureus isolate 254 assessed as fractional Inhibitory concentration index in presence of meropenem by broth microdilution assay; format: functional
Staphylococcus aureus [34] = assay: Synergistic antibacterial activity against multidrug-resistant Staphylococcus aureus isolate 1344 assessed as fractional Inhibitory concentration index in presence of meropenem by broth microdilution assay; format: functional; in short: as §4
Staphylococcus aureus [35] = assay: Synergistic antibacterial activity against multidrug-resistant Staphylococcus aureus isolate 757 assessed as fractional Inhibitory concentration index in presence of meropenem by broth microdilution assay; format: functional
Staphylococcus aureus [36] = assay: Synergistic antibacterial activity against multidrug-resistant Staphylococcus aureus isolate 1717 assessed as fractional Inhibitory concentration index in presence of meropenem by broth microdilution assay; format: functional; in short: as §4
[37] = AUC (0 to infinity) in Sprague-Dawley rat at 50 mg/kg, po by UPLC-MS/MS analysis; format: ADME, organism-based; parameters: dose 50 mg/kg, route oral, time infinity; conditions: in vivo
[38] = AUC (0 to infinity) in Sprague-Dawley rat at 1 mg/kg, iv by UPLC-MS/MS analysis; format: ADME, organism-based; parameters: dose 1 mg/kg, time infinity, route intravenous; conditions: in vivo

## CCCCCCCCCNc1ccc(F)c(C(N)=O)c1F
Staphylococcus aureus [1]
  Activity: 40%
[2]
  Selectivity Index: >32
Staphylococcus aureus [3]
  MIC: 8 µg/mL (≈ 0.0268 mM)
Staphylococcus aureus [4]
  MIC: 1020 µg/mL (≈ 3.43 mM)
Staphylococcus aureus [5]
  MIC: 1020 µg/mL (≈ 3.43 mM)
Staphylococcus aureus [6]
  MIC: 1020 µg/mL (≈ 3.43 mM)
Staphylococcus aureus [7]
  MIC: 4 µg/mL (≈ 0.0134 mM)
Staphylococcus aureus [8]
  MIC: 8 µg/mL
Staphylococcus aureus [9]
  MIC: 4 µg/mL
Staphylococcus aureus [10]
  MIC: 16 µg/mL
Staphylococcus aureus [11]
  MIC: 16 µg/mL
Staphylococcus aureus [12]
  MIC: 8 µg/mL
Staphylococcus aureus [13]
  MIC: 4 µg/mL
Staphylococcus aureus [14]
  MIC: 2 µg/mL
Staphylococcus aureus [15]
  MIC: 2 µg/mL
Staphylococcus aureus [16]
  MIC: 1 µg/mL
Staphylococcus aureus [17]
  MIC: 1 µg/mL
Staphylococcus aureus [18]
  MIC: 4 µg/mL
Staphylococcus aureus [19]
  MIC: 2 µg/mL
Staphylococcus aureus [20]
  MIC: 2 µg/mL
Staphylococcus aureus [21]
  MIC: 4 µg/mL
Staphylococcus aureus [22]
  MIC: 4 µg/mL
Staphylococcus aureus [23]
  MIC: 4 µg/mL
Staphylococcus aureus [24]
  MIC: 8 µg/mL
Staphylococcus aureus [25]
  fractional inhibitory concentration index (FICI): 0.1
Staphylococcus aureus [26]
  fractional inhibitory concentration index (FICI): 0
Staphylococcus aureus [27]
  fractional inhibitory concentration index (FICI): 0.3
Staphylococcus aureus [28]
  fractional inhibitory concentration index (FICI): 0.3
Staphylococcus aureus [29]
  fractional inhibitory concentration index (FICI): 0.6
Staphylococcus aureus [30]
  fractional inhibitory concentration index (FICI): 0.3
Staphylococcus aureus [31]
  fractional inhibitory concentration index (FICI): 0.6
Staphylococcus aureus [32]
  fractional inhibitory concentration index (FICI): 0.1
Staphylococcus aureus [33]
  fractional inhibitory concentration index (FICI): 1.5
Staphylococcus aureus [34]
  fractional inhibitory concentration index (FICI): 2
Staphylococcus aureus [35]
  fractional inhibitory concentration index (FICI): 4.1
Staphylococcus aureus [36]
  fractional inhibitory concentration index (FICI): 3
[37]
  AUC(0-inf): 10300 ng·h/mL
[38]
  AUC(0-inf): 1600 ng·h/mL

Reference: ChEMBL document CHEMBL4330069, “Boosting the efficacy of anti-MRSA β-lactam antibiotics via an easily accessible, non-cytotoxic and orally bioavailable FtsZ inhibitor” (Eur J Med Chem, 2019)
